Measurements as given in ChEMBL document CHEMBL3588746, “Using click chemistry toward novel 1,2,3-triazole-linked dopamine D3 receptor ligands” (Bioorg Med Chem, 2015).
pKi: −log10 of the molar value.

Tests used:
Homo sapiens = species: Homo sapiens; assay: Selectivity ratio of Ki for human dopamine D2 receptor to Ki for human dopamine D3 receptor
Procedure, shortened: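 Ki values from [3H]N-methylspiperone (0.4 nM) competition in membranes from HEK293 cells stably expressing human D2R or D3R, 10 μg protein per tube. Incubated 1 h at room temperature in triplicate, with 10 μM butaclamol defining nonspecific binding. […] Ratio is D2R Ki divided by D3R Ki.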

D(2) dopamine receptor = D(2) dopamine receptor (Homo sapiens, UniProt P14416); assay: Displacement of [3H]-N-methylspiperone from human dopamine D2 receptor expressed in HEK293 cell membranes after 1 hr by liquid scintillation counting analysis
[1] = Metabolic stability in mouse liver microsomes assessed as compound remaining at 1 uM after 60 mins by LC/MS/MS analysis in presence of NADPH regenerating system; assay type: ADME; conditions: read-out: Stability
D(3) dopamine receptor = D(3) dopamine receptor (Homo sapiens, UniProt P35462); assay: Displacement of [3H]-N-methylspiperone from human dopamine D3 receptor expressed in HEK293 cell membranes after 1 hr by liquid scintillation counting analysis
D(4) dopamine receptor = target: T1, D(4) dopamine receptor (Homo sapiens, UniProt P21917); assay: Displacement of [3H]-N-methylspiperone from human dopamine D4 receptor expressed in HEK293 cell membranes after 1 hr by liquid scintillation counting analysis
T1 sequence (P21917 whole entry): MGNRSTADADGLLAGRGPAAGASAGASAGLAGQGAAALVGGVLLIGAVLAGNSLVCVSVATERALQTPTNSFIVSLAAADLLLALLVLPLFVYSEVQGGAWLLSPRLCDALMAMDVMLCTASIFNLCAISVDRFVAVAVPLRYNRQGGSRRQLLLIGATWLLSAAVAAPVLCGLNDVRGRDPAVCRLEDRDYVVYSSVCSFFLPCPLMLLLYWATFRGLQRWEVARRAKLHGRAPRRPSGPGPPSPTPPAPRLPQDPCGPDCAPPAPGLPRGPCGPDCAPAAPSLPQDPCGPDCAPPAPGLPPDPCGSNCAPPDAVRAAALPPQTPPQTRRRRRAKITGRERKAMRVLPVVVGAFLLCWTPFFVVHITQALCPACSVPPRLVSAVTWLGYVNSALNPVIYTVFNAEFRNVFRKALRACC

[2] = Metabolic stability in mouse liver microsomes assessed as compound remaining at 1 uM after 30 mins by LC/MS/MS analysis in presence of NADPH regenerating system; assay type: ADME; conditions: read-out: Stability
Procedure, shortened: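 Mouse liver microsomes at 0.2 mg/mL with compound at 1 μM final, in 100 mM potassium phosphate pH 7.4. Reaction started by adding microsomes, triplicate. Sampled at 0, 30 and 60 min and quenched with ice-cold acetonitrile plus internal standard. Percent parent remaining measured by LC/MS/MS. Controls lacking NADPH were run; testosterone served as positive control.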

Chain of D(2) dopamine receptor (P14416 whole entry): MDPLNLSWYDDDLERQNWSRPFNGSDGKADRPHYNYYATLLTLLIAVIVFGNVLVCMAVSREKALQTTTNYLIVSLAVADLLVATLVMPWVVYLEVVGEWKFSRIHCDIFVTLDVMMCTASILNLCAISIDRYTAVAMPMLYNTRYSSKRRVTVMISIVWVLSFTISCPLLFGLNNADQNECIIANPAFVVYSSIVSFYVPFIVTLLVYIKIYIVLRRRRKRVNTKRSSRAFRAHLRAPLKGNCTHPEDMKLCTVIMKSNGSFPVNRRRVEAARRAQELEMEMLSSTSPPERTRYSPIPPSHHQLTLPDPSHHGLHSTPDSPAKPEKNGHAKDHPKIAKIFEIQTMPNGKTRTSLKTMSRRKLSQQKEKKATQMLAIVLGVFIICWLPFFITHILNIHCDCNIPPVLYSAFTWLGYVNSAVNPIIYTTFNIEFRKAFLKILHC
Chain of D(3) dopamine receptor (P35462 whole entry): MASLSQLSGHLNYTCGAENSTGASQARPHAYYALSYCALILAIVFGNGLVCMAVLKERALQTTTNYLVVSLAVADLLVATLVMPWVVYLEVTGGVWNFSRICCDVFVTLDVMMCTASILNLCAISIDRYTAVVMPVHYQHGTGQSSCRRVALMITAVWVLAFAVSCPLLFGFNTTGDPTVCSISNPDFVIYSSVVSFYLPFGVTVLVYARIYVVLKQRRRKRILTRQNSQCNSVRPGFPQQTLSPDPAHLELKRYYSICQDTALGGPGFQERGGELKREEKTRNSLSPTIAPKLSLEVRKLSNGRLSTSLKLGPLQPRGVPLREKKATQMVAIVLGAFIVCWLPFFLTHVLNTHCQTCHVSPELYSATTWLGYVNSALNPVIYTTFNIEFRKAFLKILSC

SMILES | Ratio Ki (Homo sapiens) | pKi (D(2) dopamine receptor) | remaining at 1 h, 1 µM [1] | pKi (D(3) dopamine receptor) | pKi (D(4) dopamine receptor) | remaining at 0.5 h, 1 µM [2]
O=C(NCCC(O)CN1CCN(c2cccc(Cl)c2Cl)CC1)c1cnc2ccccc2c1 (stereo unspecified) | 110 | 6.49 | 4% | 8.54 |  | 
Clc1cccc(N2CCN(CCCCc3cn(-c4ccc5[nH]ccc5c4)nn3)CC2)c1Cl | 47 | 7.33 |  | 9.00 | 6.29 | 
COc1ccccc1-c1cn(CCC(O)CN2CCN(c3ccccc3OC)CC2)nn1 (racemic) | 2.1 | 5.99 |  | 6.31 | < 5.52 | 
OC(CCn1cc(-c2cnc3ccccc3c2)nn1)CN1CCN(c2cccc(Cl)c2Cl)CC1 (racemic) | 14 | 6.61 | 26% | 7.74 |  | 
COc1ccccc1N1CCN(CCCCc2cn(-c3ccccc3)nn2)CC1 | 10 | 7.27 |  | 8.27 | 6.31 | 
COc1ccccc1N1CCN(CC(O)CCn2cc(-c3ccccc3)nn2)CC1 (racemic) | 7 | 5.92 |  | 6.76 | < 5.52 | 
COc1ccccc1N1CCN(CCCCn2cc(-c3ccc4c(c3)Cc3ccccc3-4)nn2)CC1 | 9 | 7.30 |  | 8.26 | 6.23 | 
COc1ccccc1N1CCN(CC(O)CCn2cc(-c3ccc4[nH]ccc4c3)nn2)CC1 (racemic) | 23 | 6.10 | 27% | 7.47 |  | 44%
COc1ccccc1N1CCN(CC(O)CCn2cc(-c3ccc4ncccc4c3)nn2)CC1 (racemic) | 6.2 | 6.37 |  | 7.17 | < 5.52 | 
COc1ccccc1N1CCN(CCCCn2cc(-c3ccccc3)nn2)CC1 | 6 | 6.86 |  | 7.64 | 6.32 | 
COc1ccccc1N1CCN(CCCCc2cn(-c3cccc4ncccc34)nn2)CC1 | 6.4 | 7.08 |  | 7.88 | < 6.00 | 
OC(CCn1cc(-c2ccc3[nH]ccc3c2)nn1)CN1CCN(c2cccc(Cl)c2Cl)CC1 (racemic) | 165 | 6.02 | 35% | 8.23 |  | 45%
COc1ccccc1N1CCN(CC(O)CCn2cc(-c3ccc4ccccc4c3)nn2)CC1 (racemic) | 4.6 | 6.72 |  | 7.39 | < 5.70 | 
OC(CCn1cc(-c2ccc3ccccc3c2)nn1)CN1CCN(c2cccc(Cl)c2Cl)CC1 (racemic) | 745 | 4.73 |  | 7.60 | < 4.70 | 
COc1ccccc1N1CCN(CCCCn2cc(-c3ccc(-c4ccccc4)cc3)nn2)CC1 | 12 | 7.16 |  | 8.23 | 6.37 | 
Clc1cccc(N2CCN(CCCCn3cc(-c4ccc5ccccc5c4)nn3)CC2)c1Cl | 13 | 6.99 |  | 8.11 | < 6.00 | 
Clc1cccc(N2CCN(CCCCn3cc(-c4ccc5[nH]ccc5c4)nn3)CC2)c1Cl | 38 | 7.25 |  | 8.83 | < 5.70 | 
COc1ccccc1N1CCN(CCCCn2cc(-c3ccc4ccccc4c3)nn2)CC1 | 2.1 | 7.63 |  | 7.95 | 6.63 | 
Clc1cccc(N2CCN(CCCCc3cn(-c4ccc5c(c4)Cc4ccccc4-5)nn3)CC2)c1Cl | 84 | 6.37 |  | 8.30 | 5.35 | 

Continued by rising pKi (D(2) dopamine receptor), values first:

Ratio Ki (Homo sapiens) | pKi (D(2) dopamine receptor) | remaining at 1 h, 1 µM [1] | pKi (D(3) dopamine receptor) | pKi (D(4) dopamine receptor) | remaining at 0.5 h, 1 µM [2] | SMILES
270 | 4.82 |  | 7.25 | < 5.15 |  | OC(CCn1cc(-c2ccc(-c3ccccc3)cc2)nn1)CN1CCN(c2cccc(Cl)c2Cl)CC1 (racemic)
311 | 5.59 |  | 8.08 | < 5.00 |  | Clc1cccc(N2CCN(CCCCn3cc(-c4ccc(-c5ccccc5)cc4)nn3)CC2)c1Cl
63 | 6.05 |  | 7.85 | < 4.70 |  | Clc1cccc(N2CCN(CCCCn3cc(-c4ccc5c(c4)Cc4ccccc4-5)nn3)CC2)c1Cl
27 | 6.09 |  | 7.52 | < 5.70 |  | COc1ccccc1N1CCN(CC(O)CCn2cc(-c3ccc(-c4ccccc4)cc3)nn2)CC1 (racemic)
33 | 6.22 |  | 7.73 | < 6.00 |  | COc1ccccc1N1CCN(CC(O)CCn2cc(-c3ccc4c(c3)Cc3ccccc3-4)nn2)CC1 (racemic)
21 | 7.09 |  | 8.42 | < 5.70 |  | Clc1cccc(N2CCN(CCCCc3cn(-c4ccc5ccccc5c4)nn3)CC2)c1Cl
36 | 7.24 |  | 8.80 | 6.48 |  | COc1ccccc1N1CCN(CCCCc2cn(-c3ccc4c(c3)Cc3ccccc3-4)nn2)CC1
40 | 7.27 |  | 8.87 | < 6.00 |  | Clc1cccc(N2CCN(CCCCn3cc(-c4ccc5ncccc5c4)nn3)CC2)c1Cl
17 | 7.29 |  | 8.51 | 6.45 |  | COc1ccccc1N1CCN(CCCCc2cn(-c3ccc4[nH]ccc4c3)nn2)CC1
8 | 7.36 |  | 8.26 | 6.65 |  | COc1ccccc1N1CCN(CCCCn2cc(-c3ccc4[nH]ccc4c3)nn2)CC1
6.3 | 7.37 |  | 8.17 | 6.57 |  | COc1ccccc1N1CCN(CCCCn2cc(-c3ccc4ncccc4c3)nn2)CC1
11 | 7.50 |  | 8.53 | 6.52 |  | COc1ccccc1N1CCN(CCCCc2cn(-c3ccc4ccccc4c3)nn2)CC1
